Molecules are shown by their SMILES. Activity calls are given as the source filed them. No cut-off for these calls is given here.

Here are results for 8 molecules from ChEMBL document CHEMBL4024760, “Specific Inhibition of Bacterial β-Glucuronidase by Pyrazolo[4,3-c]quinoline Derivatives via a pH-Dependent Manner To Suppress Chemotherapy-Induced Intestinal Toxicity” (J Med Chem, 2017).

In data set [1] the test system is Escherichia coli. Kind of data set: Toxicity against Escherichia coli BL21(DE3) assessed as effect on cell growth at 100 uM after 6 hrs. The method, boiled down: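 BL21(DE3) E. coli (diluted to OD600 0.1 in LB after overnight growth) incubated with compound at a final 100 μM, shaking at 37 °C for 6 h. Growth measured by OD600; viability given as % of the untreated control.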

Data set [2] in a line: Inhibition of N-terminal His-tagged Escherichia coli beta-glucuronidase expressed in Escherichia coli BL21 (DE3) using pNPG as substrate preincubated for 30 mins followed by substrate addition measured after 1 hr. The essentials: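 Purified E. coli βG (20 ng) preincubated 30 min at 37 °C with compound (0.64–10 000 nM) in PBS pH 7.5 containing 10% DMSO and 0.05% BSA. pNPG (20 mM stock) then added for 1 h, quenched with 2 N NaOH, and pNP read at 405 nm. IC50 derived from a four-parameter curve fit; SD of n = 3.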

For data set [3], the target named is T1, beta-glucuronidase (Homo sapiens, UniProt P08236).
T1 sequence (P08236 whole entry): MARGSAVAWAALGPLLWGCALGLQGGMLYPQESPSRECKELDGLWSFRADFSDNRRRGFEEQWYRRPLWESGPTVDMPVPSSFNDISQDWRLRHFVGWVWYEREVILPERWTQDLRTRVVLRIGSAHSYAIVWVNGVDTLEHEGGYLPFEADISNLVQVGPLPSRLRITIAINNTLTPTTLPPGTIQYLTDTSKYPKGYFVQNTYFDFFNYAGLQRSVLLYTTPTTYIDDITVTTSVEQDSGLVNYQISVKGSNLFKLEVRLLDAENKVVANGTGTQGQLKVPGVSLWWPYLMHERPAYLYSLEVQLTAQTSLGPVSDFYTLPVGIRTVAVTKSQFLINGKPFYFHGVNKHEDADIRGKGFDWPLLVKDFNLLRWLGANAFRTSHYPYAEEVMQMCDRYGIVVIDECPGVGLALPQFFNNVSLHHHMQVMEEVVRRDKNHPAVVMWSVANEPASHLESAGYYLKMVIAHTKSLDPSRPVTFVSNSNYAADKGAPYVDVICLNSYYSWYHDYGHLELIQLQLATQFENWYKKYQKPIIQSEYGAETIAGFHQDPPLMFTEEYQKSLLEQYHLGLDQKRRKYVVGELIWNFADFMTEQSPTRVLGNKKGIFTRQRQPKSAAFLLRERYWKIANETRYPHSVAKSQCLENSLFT
Kind of data set: Inhibition of N-terminal His-tagged human beta-glucuronidase expressed in Escherichia coli BL21 (DE3) assessed as residual activity using pNPG as substrate at 10 uM preincubated for 30 mins followed by substrate addition measured after 1 hr relative to control. The conditions noted are these: probe pNPG, read-out: Activity.

Data set [4] relates to Escherichia coli. The data set can be described thus: Inhibition of N-terminal His-tagged Escherichia coli beta-glucuronidase expressed in Escherichia coli BL21 (DE3) assessed as residual activity using pNPG as substrate at 10 uM preincubated for 30 mins followed by substrate addition measured after 1 hr relative to control. The essentials: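 Purified E. coli βG (20 ng) preincubated with 10 μM compound for 30 min at 37 °C in PBS pH 7.5 with 10% DMSO and 0.05% BSA. pNPG (20 mM stock) then added for 1 h, quenched with 2 N NaOH, and read at OD405. Result given as % activity versus a 10% DMSO control; n = 3.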

Data set [5] deals with Escherichia coli BL21(DE3). The data set can be described thus: Inhibition of beta-glucuronidase in Escherichia coli BL21 (DE3) using pNPG as substrate at 50 uM preincubated for 30 mins followed by substrate addition measured after 1 hr relative to control. The essentials: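 BL21(DE3) E. coli grown overnight and diluted to OD600 0.1 in LB. Cells treated with compound (50, 10 or 2 μM) for 30 min at 37 °C, then pNPG (40 mM stock) added for 1 h. Cells pelleted at 6000g; supernatant quenched with NaOH and read at OD405. Activity given as % of a 1% DMSO control.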

Data set [6] deals with Escherichia coli. Kind of data set: Inhibition of N-terminal His-tagged Escherichia coli beta-glucuronidase expressed in Escherichia coli BL21 (DE3) using pNPG as substrate at 10 uM at pH 6.5. The method, boiled down: (§1)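 Purified E. coli βG assay at 10 μM compound, with PBS replaced by Na2HPO4 (0.2 M)/citric acid (0.1 M) buffer mixtures at each pH. Enzyme preincubated with compound 30 min at 37 °C, then pNPG added for 1 h; NaOH-quenched pNP read at 405 nm. Activity given relative to a 10% DMSO control at the same pH; n = 3.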

For data set [7], the system named is Mus musculus. Kind of data set: Protection against CPT-11 induced intestinal toxicity in Balb/cJ mouse assessed as reduction in intestinal tissue damage at 3 mg/kg/day, po starting from 2 days before 50 mg/kg/day, ip CPT-11 administration for 10 consecutive days by hematoxylin and eosin staining based method. The data set is classed as functional, organism-based. The method, boiled down: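 Inhibitor given orally to BALB/cJ mice at 3 mg/kg/day in DDW (200 μL/day for controls), starting 2 days before CPT-11. CPT-11 50 mg/kg or saline given ip for 10 consecutive days. Jejunum, ileum and colon sections then H&E-stained and examined for villus and crypt destruction; 3–5 mice per group.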

Data set [8] concerns Escherichia coli. Kind of data set: Inhibition of N-terminal His-tagged Escherichia coli beta-glucuronidase expressed in Escherichia coli BL21 (DE3) using pNPG as substrate at 10 uM at pH 5.5. The method, boiled down: as §1
For data set [9], the system named is CT26. Kind of data set: Effect on CPT-11 induced antitumor activity against mouse CT26 cells transplanted in Balb/cJ mouse assessed as reduction in tumor volume at 3 mg/kg/day administered via oral gavage for 18 days starting from 2 days before 50 mg/kg/day, ip CPT-11 dosing from day 2 measured every other day up to 18 days. The data set is classed as functional, organism-based. The essentials: (§2)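 CT26 tumour-bearing BALB/c mice (cells inoculated day −8). Inhibitor given orally at 3 mg/kg/day in DDW (dosing solution 0.3 mg/mL) from day −2 onward. Daily ip CPT-11 50 mg/kg or saline from day 0. Tumour growth, body weight and diarrhea score (0 solid to 3 watery with severe perianal staining) recorded every other day; severity distribution on day 18. n = 6 mice/group; two-way ANOVA.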

Data set [10] relates to Escherichia coli. The data set can be described thus: Inhibition of N-terminal His-tagged Escherichia coli beta-glucuronidase expressed in Escherichia coli BL21 (DE3) using pNPG as substrate at 10 uM at pH 7.5. The method, boiled down: as §1
Data set [11] concerns Mus musculus. Kind of data set: Effect on systemic metabolism of CPT-11 in mouse CT26 cells transplanted Balb/cJ mouse assessed as effect on CPT-11-induced weight loss at 3 mg/kg/day administered via oral gavage for 18 days starting from 2 days before 50 mg/kg/day, ip CPT-11 dosing from day 2 measured every other day up to 18 days. Format: functional, organism-based. The method, boiled down:
as §2

In data set [12] the test system is Escherichia coli. The data set can be described thus: Inhibition of intestinal Escherichia coli beta-glucuronidase in Balb/cJ mouse using FDGIcU as substrate at 3 mg/kg, po for 5 days measured on day 5 post last dose 120 mins after probe administration. Format: organism-based. The method, boiled down: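 BALB/cJ mice were gavaged with inhibitor at 3 mg/kg/day or DDW (200 μL) for 5 days. FDGlcU probe (500 μg/100 μL) given orally 30 min after the fifth dose. Intestinal fluorescein imaged in vivo 120 min after the probe (ex 490/em 525 nm) and quantified as average radiance; n = 6; two-tailed t test.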

The subject of data set [13] is Escherichia coli. Kind of data set: Inhibition of Escherichia coli beta-glucuronidase in Balb/cJ mouse feces using pNPG as substrate at 3 mg/kg, po for 5 days measured on day 5 post last dose after 1 hr. The data set is classed as organism-based. The essentials:
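Mice gavaged with inhibitor at 3 mg/kg/day or DDW for 5 days. Fresh feces homogenized 1:9 w/v in assay buffer, mixed with assay buffer and 20 mM pNPG (stock), incubated 37 °C for 1 h, centrifuged, quenched with 2 N NaOH, and pNP read at OD405; n = 6; two-tailed t test.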

Data set [14] deals with Mus musculus. The data set can be described thus: Protection against CPT-11 induced intestinal toxicity in Balb/cJ mouse transplanted with mouse CT26 cells assessed as reduction in diarrhea level at 3 mg/kg/day administered via oral gavage for 18 days starting from 2 days before 50 mg/kg/day, ip CPT-11 dosing from day 2 measured every other day up to 18 days. Details: scale not given: the % may be the effect or the level left. Format: functional. The method, boiled down:
as §2

The test system of data set [15] is Escherichia coli. The data set can be described thus: Inhibition of N-terminal His-tagged Escherichia coli beta-glucuronidase expressed in Escherichia coli BL21 (DE3) using pNPG as substrate at 10 uM at pH 6.0. The essentials:
as §1

Regarding `Nc1n[nH]c2c1c(Nc1ccc(Cl)cc1)nc1ccccc12`, the values for the Activity result in [1] and in data set [4] were “Toxic” and 4.57%, respectively. Moreover, the IC50 in data set [2] came to 0.0348 µM. In addition, the activity at 1 h, 10 µM in data set [3] was determined as 98.8%. Besides, the inhibition in data set [5] is > 80%.
With `Cc1ccc(Nc2nc3ccc(Cl)cc3c3[nH]nc(N)c23)cc1`, the values for the Activity result in [1] and in data set [4] were “Toxic” and 6.13%, respectively. In data set [2], this molecule came in with a half-maximal inhibitory concentration (IC50) of 0.0144 µM. The activity at 1 h, 10 µM in [3] amounted to 91.5%. For the same molecule, in data set [5], the inhibition was > 80%.
Take `Nc1n[nH]c2c1c(Nc1ccc(F)cc1)nc1ccccc12`: the Activity entry in [1] is “Non-Toxic”; in data set [4], 5.59%; in [14] it was 50%. Also, the inhibition in data set [6] is 90%; in data set [8] it was 50%; in data set [10] it was 90%; in [12] it was 75%; in data set [5], > 80%; in data set [15], 80%. Besides, the Activity result in data set [7] was “Active”. The Activity entry in [9] and in [11] was “inactive” in each case. In addition, the IC50 in data set [2] turned out to be 0.137 µM. Moreover, in data set [3], the activity at 1 h, 10 µM was 101%. In addition, the inhibition entry in data set [13] was “Active”.
Turning to `Cc1ccc(Nc2nc3ccc(Br)cc3c3[nH]nc(N)c23)cc1`, the values for the Activity result in data set [1] and in [4] were “Toxic” and 12.1%, respectively. The molecule also had a concentration for half-maximal inhibition (IC50) in data set [2] of 0.0553 µM. In addition, the activity at 1 h, 10 µM in [3] was 97.9%. In addition, in [5], the inhibition is > 80%.
`Cc1ccc(Nc2nc3ccccc3c3[nH]nc(N)c23)cc1`: the Activity result was “Non-Toxic” in data set [1] and 4.78% in data set [4]. In addition, 0.0373 µM corresponded to half-maximal inhibition in [2] (IC50). Also, the inhibition is 40% in [12] and > 80% in data set [5]. Moreover, the activity at 1 h, 10 µM in data set [3] was 100%. Further, in data set [13], the inhibition entry is “Active”.
As to `Nc1n[nH]c2c1c(Nc1ccc(Cl)cc1)nc1ccc(Cl)cc12`, the Activity entry in data set [1] is “Toxic”; in data set [4] it was 6.35%. The same molecule showed an IC50 in data set [2] of 0.0556 µM. For the same molecule, the activity at 1 h, 10 µM in data set [3] was 88.2%. For the same molecule, the inhibition in [5] was > 80%.
In the same order, the values of `Cc1ccc(Nc2nc3cc(F)ccc3c3[nH]nc(N)c23)cc1` are “Toxic”, 6.84%, 0.0381 µM, 91.5% and > 80%.
`Nc1n[nH]c2c1c(Nc1ccc(Cl)cc1)nc1ccc(Br)cc12`: the Activity entry in [1] is “Toxic”; in [4], 16.4%. The molecule further gave an IC50 in data set [2] of 0.018 µM. The activity at 1 h, 10 µM in data set [3] was determined as 107%. Besides, the inhibition in data set [5] is > 80%.

For orientation: IC50 means the midpoint of a concentration-inhibition curve. The term inhibition denotes the drop in the measured response relative to a control, in per cent.
